Screening data as filed in PubChem BioAssay.
RGS4 block: inhibitors of human RGS4 | P49798 | HEK293 M3R/RGS4 inducible, Fluo-4 calcium flux; active compounds read high; triggered by carbachol at its EC20 | B-score at 10 µM | 310,000 tested, 0.45% active | AID 463165;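 active = B-score, a plate-corrected calcium signal, over three deviations above library mean, with baseline fluorescence within five deviations of library mean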;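 note: RGS4 expression induced by doxycycline in cells with stable M3 receptor; B-score is computed from the integrated fluorescence ratio over baseline after carbachol; higher B-score means a larger calcium signal and so more RGS4 inhibition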
Target sequence (P49798 whole entry, looked up): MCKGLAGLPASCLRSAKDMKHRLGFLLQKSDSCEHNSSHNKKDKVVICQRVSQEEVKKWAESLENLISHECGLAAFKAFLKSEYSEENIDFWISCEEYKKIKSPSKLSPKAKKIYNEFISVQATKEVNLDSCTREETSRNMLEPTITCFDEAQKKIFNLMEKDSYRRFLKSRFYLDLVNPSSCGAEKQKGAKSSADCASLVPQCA
MrgX1 agonist: human MrgX1 receptor agonism, primary screen; Q96LB2; MrgX1-HEK293 cells, Fluo-4 calcium fluorescence, agonist mode; active compounds read high; B-score at 10 µM; 310,000 tested, 0.44% active; AID 588627;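 active = calcium response B-score plate-corrected fluorescence ratio at least 3 library SD, with starting fluorescence B-score inside 5 SD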
Target sequence (Q96LB2 whole entry, looked up): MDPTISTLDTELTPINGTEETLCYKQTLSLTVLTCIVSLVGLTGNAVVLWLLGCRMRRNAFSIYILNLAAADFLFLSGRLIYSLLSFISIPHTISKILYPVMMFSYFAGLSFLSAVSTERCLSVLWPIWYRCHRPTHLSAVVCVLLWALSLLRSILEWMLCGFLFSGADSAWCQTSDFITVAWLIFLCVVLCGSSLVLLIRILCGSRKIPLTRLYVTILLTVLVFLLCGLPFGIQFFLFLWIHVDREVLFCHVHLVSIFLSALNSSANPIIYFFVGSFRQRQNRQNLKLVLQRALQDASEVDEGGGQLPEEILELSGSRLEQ
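Test system: Stable human MrgX1 HEK293 cell line | Schedule: Overnight plating before 1 h dye loading | Read-out basis: Baseline-normalised fluorescence change ratio, B-scored | Detection: Kinetic calcium dye fluorescence, Fluo-4 NW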
MrgX1 PAM: human MrgX1 positive allosteric modulation, primary screen; 310,000 tested, 0.63% active; AID 588675; MrgX1-HEK293, Fluo-4 calcium flux, FDSS; active compounds read high; B-score at 10 µM; Q96LB2;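 active = plate-corrected calcium response at least 3 library SD above typical, normal starting fluorescence, not activating the receptor alone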;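 note: compound read alongside a low EC10 to EC30 dose of BAM8-22 agonist; peak minus trough fluorescence over baseline measured at the second addition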
MrgX1 antag: blocks BAM8-22 activation of human MrgX1 receptor; Q96LB2; MRGX1-HEK293 calcium flux, Fluo-4, BAM8-22 antagonism; active compounds read low; B-score at 10 µM; 310,000 tested, 1.3% active;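 active = calcium-response B-score plate-corrected more than 3 library SD below zero, starting fluorescence within 5 deviations, no agonist response on first addition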;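 note: peak minus trough fluorescence over baseline after final BAM8-22 challenge near maximal dose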
RGS4 act: RGS4 potentiation or activation | HEK293 M3R/inducible RGS4, carbachol calcium flux Fluo4; active compounds read low | B-score at 10 µM | 310,000 tested, 0.92% active | AID 463111;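 active = B-score of the integrated calcium signal more than 4 SD below the library mean, with starting fluorescence not abnormally high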;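 note: negative B-score means reduced calcium response which marks RGS4 activation or potentiation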
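System: HEK293 FlpIn-TREx cells, stable M3R, doxycycline-inducible RGS4. Timing: overnight RGS4 induction, 30 min dye load 37 °C, 20 min compound RT. Also added: carbachol, ECmax concentration. Measured by: Fluo4 fluorescence kinetic imaging of calcium. Evaluation: integrated calcium ratio converted to B score.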
RGS4 inh valid: RGS4 inhibitor validation | shares compounds with RGS4 block | HEK293 M3R/RGS4, carbachol calcium Fluo-4 fluorescence; carbachol added at its EC20; 0 = buffer wells, 100 = carbachol control | calcium response, % at 10 µM | 1,700 tested, 65% active;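 active = duplicate-averaged calcium response above the buffer-only control mean plus 5 SD of those controls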;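 note: integrated fluorescence ratio F max minus min over baseline F0; higher response in RGS4-induced cells means RGS4 inhibition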
M3R Ca ctr: checks RGS4 inhibitor effects in non-induced HEK293 M3R cells | shares compounds with RGS4 block | carbachol calcium Fluo-4; submaximal (EC20) carbachol stimulus; buffer wells 0%, carbachol control wells 100% | activity (percent), % at 10 µM | 1,900 tested, 20% active | AID 493000; call rule not given here;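 note: RGS4 induction absent so cells express M3R without RGS4; higher means more calcium signal and flags a non-specific hit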
M3R basal Ca ctr: second RGS4 inhibitor counter-screen in uninduced cells lacking carbachol; shares compounds with RGS4 block; HEK293 M3R/RGS4 non-induced, Fluo-4 calcium, no carbachol; normalised: buffer wells 0%, carbachol wells 100%; calcium response (agonist-mode artifact), % at 10 µM; 1,900 tested, 22% active; AID 493001;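 active = duplicate-averaged calcium rise in uninduced cells above buffer wells' mean plus 5 SD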
Active calls of the source: *; i = inactive; . = not tested or not shown. An excerpt weighted towards active compounds, which were near 3.5% of everything screened.

SMILES | RGS4 block | MrgX1 agonist | MrgX1 PAM | MrgX1 antag | RGS4 act | RGS4 inh valid | M3R Ca ctr | M3R basal Ca ctr
Cc1c(Cc2ccccc2)c(=O)oc2cc(O)cc(O)c12 | 5.5* | i | i | i | i | 10%* | i | i
CC1(C)CC(=O)C2=C(C1)OC1=C(C(=O)CC(C)(C)C1)C2c1cc([N+](=O)[O-])cc([N+](=O)[O-])c1O | i | i | i | i | i | . | . | .
Cc1ccc(NC(=O)C(C)Sc2nnc(C)n2CC2CCCO2)cc1 (stereo not drawn) | 4.7* | . | . | . | i | 5.0%* | i | i
CCSc1n[nH]c2nc3c(c(=O)n12)C1(CCCCC1)Cc1ccccc1-3 | i | i | i | i | i | . | i | i
Cc1[nH]c2ccccc2c1/C=N/Nc1nc(N2CCCCC2)nc(N2CCCCC2)n1 | 11* | i | i | i | i | 38%* | 63%* | i
OCC1(CCc2ccccc2)CCN(C/C=C/c2ccccc2)CC1 | i | i | i | i | i | . | . | .
COc1ccc(C2=Nn3c(nnc3C3CCCCC3)SC2)cc1OC | 11* | i | i | i | i | 22%* | 49%* | i
Cc1ccc(NC(=O)CSc2ncccn2)cc1S(=O)(=O)N1CCCCC1 | i | i | i | i | i | . | . | .
COc1ccc(C)cc1S(=O)(=O)N1CCCC(C(=O)N2CCOCC2)C1 (stereo not drawn) | i | i | i | i | i | i | i | i
Cc1cc2cc(C)c(NCCNC(=O)c3ccccc3F)nc2cc1C | i | i | i | i | i | i | i | i
CCOC(=O)C1CCCN(C(=O)c2cc3c(OC)c(OC)c(OC)cc3[nH]2)C1 (stereo not drawn) | i | i | i | i | i | . | . | .
CCOC(=O)c1sc(N2C(=O)C(O)=C(C(=O)c3ccco3)C2c2ccco2)nc1C (stereo not drawn) | i | i | i | i | i | . | . | .
O=C(c1cc2n(n1)C(C(F)(F)F)CC(c1ccco1)N2)N1CCc2ccccc2C1 (stereo not drawn) | 5.2* | i | i | i | i | 8.0%* | i | 28%*
COc1cccc(-c2c(C(=O)N/N=C/c3cccs3)nnn2-c2nonc2N)c1 | i | i | i | -7.6* | i | . | 40%* | i
Cc1c(S(=O)(=O)N2CCCCC2)c(=O)n(C)c(=O)n1C | i | i | i | i | i | . | . | .
O=C(/C=C/c1ccnc2ccccc12)c1cccs1 | 14* | i | i | i | i | 18%* | 41%* | i
Cc1ccc(N2NC(=O)/C(=C\c3cc4c(cc3[N+](=O)[O-])OCO4)C2=O)cc1C | 26* | i | i | i | i | 69%* | i | 34%*
O=c1[nH]c(NNC(=S)NC2CCCCC2)nc2c1C1(CCCC1)Cc1ccccc1-2 | 12* | i | i | i | i | 7.5%* | i | i
CCCOc1ccc(/C=c2\sc3nc(-c4ccco4)nn3c2=O)cc1OCC | i | i | i | i | i | i | i | 154%*
O=C(Nc1cccc2ncccc12)c1cc([N+](=O)[O-])ccc1Cl | i | i | i | i | i | . | . | .
Cc1ccc(-n2ncc3c(=O)[nH]c(SCC(=O)N4CCCc5ccccc54)nc32)cc1 | i | i | i | i | i | . | i | i
COC(=O)c1ccc(OC)c(OC)c1Cl | 5.8* | i | i | i | i | 5.5%* | i | i
Cc1ccc(N(Cc2cc3ccc(C)cc3[nH]c2=O)C(=O)c2ccco2)c(C)c1 | i | i | i | i | i | i | i | i
Cc1ccc(/C=N/NC(=O)NC2CCCCC2)o1 | i | i | i | i | i | . | . | .
O=C(Nc1nc(-c2ccc(Cl)s2)cs1)c1ccco1 | 6.5* | i | i | i | i | 14%* | i | i
SMILES | RGS4 block | MrgX1 agonist | MrgX1 PAM | MrgX1 antag | RGS4 act | RGS4 inh valid | M3R Ca ctr | M3R basal Ca ctr
Cc1ccc(C)c(N(Cc2cc3ccc(C)cc3[nH]c2=O)C(=O)c2ccco2)c1 | i | i | i | i | i | i | i | i
Cc1ccc(C)c(N(CC(=O)N2CCCCCC2)S(C)(=O)=O)c1 | i | i | i | i | i | . | . | .
Cc1oc2cc3oc(=O)c(CCC(=O)NCCCN4CCOCC4)c(C)c3cc2c1C | i | i | i | i | i | . | . | .
COc1ccc(C2C(C#N)=C(N)Oc3cc(O)ccc32)cc1C (stereo not drawn) | i | i | i | i | i | . | 31%* | 21%*
CCN(CC)c1ccc(N2C(=O)/C(=C\c3cccnc3)SC2=S)cc1 | 7.3* | i | i | i | i | i | i | i
NCCOc1ccc(C23CC4CC(CC(C4)C2)C3)cc1 | 11* | i | i | i | i | 20%* | i | 72%*
CCN1CCN(C(=O)c2ccccc2N(Cc2ccccc2)S(=O)(=O)c2ccc(OC)cc2)CC1 | i | i | i | i | i | . | . | .
O=C1Nc2ccccc2/C1=N/N=C/c1ccc(-c2ccc([N+](=O)[O-])cc2)o1 | 4.8* | . | . | . | i | 7.5%* | 35%* | i
CCOc1ccc2[nH]c(SCC(=O)OC)c([N+](=O)[O-])c2c1 | 7.6* | i | i | -4.8* | i | 18%* | i | 49%*
CCOc1ccc(NS(=O)(=O)c2ccc(NS(=O)(=O)c3ccc(SC)cc3)cc2)cc1 | 5.2* | i | i | -4.8* | i | 13%* | 32%* | i
O=C(CCl)c1ccc2c(c1)CCN2C(=O)C1CCCCC1 | i | i | i | i | i | i | i | 14%*
Nc1nc(Cl)cc(N2CCC(c3cc(-c4ccc(Cl)cc4Cl)n[nH]3)CC2)n1 | 7.3* | i | i | i | i | 16%* | i | i
CCn1cc(/C=C/C(=O)Nc2c(C)nn(Cc3ccccc3)c2C)cn1 | i | i | i | i | i | . | . | .
COc1cccc(/C=C2/C(=O)NN(c3ccccc3)C2=O)c1 | 7.5* | i | i | i | i | i | i | 8.0%*
COC(=O)c1c(NC(=O)COC(=O)Cn2cnc3ccccc32)sc2c1CCCC2 | i | i | i | i | i | . | . | .
